Read-outs that look alike come from different tables or passages of the source. Marks after values point to notes of the source that are not given here.
Experiments:
[1] = test system: Japanese patients with type 2 diabetes mellitus; assay: Plasma glucose; format: in vivo, human; conditions: for FPG change from baseline / FPG postdose: single 5-mg oral dose, mean ± SD; for changes in plasma glucose AUC0-4 from baseline: single 5-mg dose
In short: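 Hospitalized patients received a single oral dose before breakfast on day 3. Plasma glucose was sampled predose and at 0.5, 1, 2, 4, 6, 8, 12 and 24 h and measured by autoanalyzer. AUC was calculated by the linear trapezoidal rule, with change from the day before dosing estimated per patient. Change in AUC0-4 was analyzed by 1-sample t test.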

[2] = Urinary excretion of luseogliflozin and metabolites up to 72 hours; format: in vivo, human; conditions: single 5-mg dose of luseogliflozin
In short: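 24-h urine was collected before dosing and over 0–24, 24–48 and 48–72 h after a single oral dose. Parent compound and metabolites were quantified by validated LC-MS/MS after solid-phase extraction with deuterated internal standards (parent LLOQ 0.1 ng/mL). Excretion rates were estimated from the urine concentrations.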

[3] = test system: Japanese patients with type 2 diabetes mellitus; assay: Safety: adverse events after a single 5-mg dose; format: in vivo, human
In short: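 Adverse events were recorded by type and incidence from monitoring of clinical laboratory tests, body weight, vital signs and electrocardiograms. Monitoring covered a 6-day hospital stay with a single oral dose on day 3, plus a follow-up visit 3–5 days after discharge.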

[4] = test system: SGLT2; conditions: cited from earlier work
[5] = test system: Japanese patients with type 2 diabetes mellitus; assay: 24-hour urinary glucose excretion; format: in vivo, human; conditions: single 5-mg oral dose, mean ± SD
In short: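 Patients were hospitalized for 6 days and 5 nights on a stable diet, with no other antidiabetic drugs. A single oral dose of the test compound was given before breakfast on day 3. Glucose was measured by autoanalyzer in 24-h pooled urine collected before and after dosing.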

[6] = format: in vivo, human
In short: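 Samples were assayed by validated HPLC-MS/MS (solid-phase extraction, deuterated internal standard, negative-ion MRM; LLOQ 0.05 ng/mL). Parameters came from noncompartmental analysis. Group effects were assessed by ANOVA as geometric mean ratios to the normal-function group with 90% CIs.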

With `CCOc1ccc(Cc2cc([C@@H]3S[C@H](CO)[C@@H](O)[C@H](O)[C@H]3O)c(OC)cc2C)cc1` [luseogliflozin, (1S)‐1,5‐anhydro‐1‐[5‐(4‐ethoxybenzyl)‐2‐methoxy‐4‐methylphenyl]‐1‐thio‐D‐glucitol] the “FPG change from baseline” value ([1]; G1, eGFR ≥90, n = 11) was -27.4 ± 23.5 mg/dL, the FPG postdose ([1]; G1, eGFR ≥90, n = 11) was 139.7 ± 25.2 mg/dL and the “changes in plasma glucose AUC0-4 from baseline” value (“changes … from baseline” below) ([1]; G1, P < .05) was −135 mg⋅h/dL. For the same compound, the “FPG change from baseline” value ([1]; G2, eGFR 60–89, n = 17) was -15.1 ± 13.6 mg/dL, the FPG postdose ([1]; G2, eGFR 60–89, n = 17) was 136.4 ± 37.0 mg/dL and the “changes … from baseline” value ([1]; G2, P < .05) was −104 mg⋅h/dL. The “FPG change from baseline” value ([1]; G3a, eGFR 45–59, n = 9) was −11.3 ± 13.5 ^b mg/dL, the FPG postdose ([1]; G3a, eGFR 45–59, n = 9) was 140.1 ± 26.6 ^b mg/dL and the “changes … from baseline” value ([1]; G3a, P < .05) was −108 mg⋅h/dL. For the same compound, the “FPG change from baseline” value ([1]; G3b, eGFR 30–44, n = 12) was −4.8 ± 11.8 ^c mg/dL, the FPG postdose ([1]; G3b, eGFR 30–44, n = 12) was 135.7 ± 24.3 ^c mg/dL and the “changes … from baseline” value ([1]; G3b) was −30.2 mg⋅h/dL. For the same compound, the “FPG change from baseline” value ([1]; G4, eGFR <30, n = 6) was 2.2 ± 7.9 mg/dL, the FPG postdose ([1]; G4, eGFR <30, n = 6) was 125.8 ± 21.1 mg/dL and the “changes … from baseline” value ([1]; G4) was −32.6 mg⋅h/dL. The “difference in plasma glucose AUC0-4 from G1 (90%CI)” value (“difference … (90%CI)” for short) ([1]; between G1 and G2) was 32.3 (−22.8–87.5), the “difference … (90%CI)” value ([1]; between G1 and G3a) was 26.7 (−38.6 to 91.9) and the “difference … (90%CI)” value ([1]; between G1 and G3b) was 92.2 (21.9–163). The “difference … (90%CI)” value ([1]; between G1 and G4) was 72.6 (−1.29 to 146), the “excreted in urine up to 72 hours after administration” value (shortened to “excreted in urine up to 72 hours”) ([2]; G1) was 4.68% and the “excreted in urine up to 72 hours” value ([2]; G2) was 4.15%. The “excreted in urine up to 72 hours” value ([2]; G3a) was 3.25%, the “excreted in urine up to 72 hours” value ([2]; G3b) was 2.90% and the “excreted in urine up to 72 hours” value ([2]; G4) was 2.15%. The “AEs judged as moderate: increased blood glucose, patients” value ([3]; 57 patients) was 2, the “AEs judged as moderate: syncope, patients” value ([3]; 57 patients) was 1 and the “number of AEs in the total study population” value ([3]; 57 patients, all of mild to moderate severity) was 12. The “Adverse event: Rash (Skin and subcutaneous tissue disorders)” value ([3]; G1 (n = 11)) was 1, the “All adverse events: number of patients” value ([3]; G1 (n = 11)) was 1 and the “Adverse event: Blood glucose increased (Investigations)” value ([3]; G2 (n = 17)) was 1. The “Adverse event: Bundle branch block, right (Cardiac disorders)” value ([3]; G2 (n = 17)) was 1, the “All adverse events: number of patients” value ([3]; G2 (n = 17)) was 2 and the “All adverse events: number of events” value ([3]; G3a (n = 10)) was 2. The “All adverse events: number of patients” value ([3]; G3a (n = 10)) was 2, the “Adverse event: Blood glucose increased (Investigations)” value ([3]; G3b (n = 13)) was 1 and the “Adverse event: Dizziness (Nervous system disorders)” value ([3]; G3b (n = 13)) was 1. For the same compound, the “Adverse event: Syncope (Nervous system disorders)” value ([3]; G3b (n = 13)) was 1, the “All adverse events: number of patients” value ([3]; G3b (n = 13)) was 3 and the “All adverse events: number of patients” value ([3]; G4 (n = 6)) was 0. For the same compound, the “deaths or serious AEs” value ([3]; any group) was “no deaths or serious AEs were observed”, the “AEs judged to be related to luseogliflozin administration” value ([3]; both judged to be mild) was “rash in the G1 group and dizziness in the G3b group” and the “changes in laboratory parameters or vital signs” value ([3]; during the study, data not shown) was “no clinically relevant changes”. The “number of patients with AEs in the total study population” value ([3]; of the 57 patients) was 8, the “selectivity for SGLT2 over SGLT1” value ([4]; SGLT2 versus SGLT1) was 1770 fold and the IC50 ([4]; read-out: half-maximal inhibitory concentration (IC50) for SGLT2) was 2.26 nM. The “UGE0-24 change from baseline” value ([5]; G1, eGFR ≥90, n = 11) was 88.3 ± 36.9 g/day, the UGE0-24 postdose ([5]; G1, eGFR ≥90, n = 11) was 111 ± 36.0 g/day and the “UGE0-24 change from baseline” value ([5]; G2, eGFR 60–89, n = 17) was 69.7 ± 19.1 g/day. For the same compound, the UGE0-24 postdose ([5]; G2, eGFR 60–89, n = 17) was 82.6 ± 23.8 g/day, the “UGE0-24 change from baseline” value ([5]; G3a, eGFR 45–59, n = 9) was 57.3 ± 14.9 g/day and the UGE0-24 postdose ([5]; G3a, eGFR 45–59, n = 9) was 64.4 ± 24.4 ^b g/day. The “UGE0-24 change from baseline” value ([5]; G3a, eGFR 45–59, n = 9, listed as Luseogliflozin) was 57.3 ± 14.9 ^b g/day, the “UGE0-24 change from baseline” value ([5]; G3b, eGFR 30–44, n = 12) was 35.3 ± 10.8 g/day and the UGE0-24 postdose ([5]; G3b, eGFR 30–44, n = 12) was 39.4 ± 12.9 ^c g/day. For the same compound, the “UGE0-24 change from baseline” value ([5]; G3b, eGFR 30–44, n = 12, listed as Luseogliflozin) was 35.3 ± 10.8 ^c g/day, the “UGE0-24 change from baseline” value ([5]; G4, eGFR <30, n = 6) was 21.8 ± 7.10 g/day and the UGE0-24 postdose ([5]; G4, eGFR <30, n = 6) was 23.7 ± 8.83 g/day. The “ratio of the geometric mean (90%CI) of Cmax to the Cmax of G1” value (“ratio … (90%CI) of Cmax to the Cmax of G1” below) ([6]; G2 versus G1) was 0.922 (0.756–1.13), the “ratio of the geometric mean of AUCinf (90%CI) to that of G1” value (“ratio … (90%CI) to that of G1” below) ([6]; G2 versus G1) was 1.05 (0.900–1.21) and the “ratio … (90%CI) of Cmax to the Cmax of G1” value ([6]; G3a versus G1) was 0.939 (0.720–1.22). For the same compound, the “ratio … (90%CI) to that of G1” value ([6]; G3a versus G1) was 1.05 (0.842–1.32), the “ratio … (90%CI) of Cmax to the Cmax of G1” value ([6]; G3b versus G1) was 0.781 (0.607–1.01) and the “ratio … (90%CI) to that of G1” value ([6]; G3b versus G1) was 1.04 (0.879–1.23). For the same compound, the “plasma concentration 72 hours after administration as fraction of the Cmax” value ([6]; G4, single 5-mg dose of luseogliflozin) was “approximately one‐fiftieth”, the “ratio … (90%CI) of Cmax to the Cmax of G1” value ([6]; G4 versus G1) was 0.724 (0.525–0.999) and the “ratio … (90%CI) to that of G1” value ([6]; G4 versus G1) was 1.21 (0.947–1.53). It also gave a concentration at 72 h ([6]; human, plasma, oral, 5 mg) of 1.28 to 3.15 ng/mL.

Source: paper PMC6220780 (Clinical Pharmacology in Drug Development, 2018)
